Screens: PubChem, Sanford-Burnham Center for Chemical Genomics
Sampled rows, rich in hits. Any-hit rate of the full collection: about 0.79%.
hIAP block = blocks human intestinal alkaline phosphatase. P09923. purified IAP, CDP-Star luminescence, 30 min. inhibition, % at 10 µM. 330,000 tested, 0.12% active. AID 2544;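 active means inhibition reaching a set limit with compound at 10 µM in the primary screen, cut at about 35% in these data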
Target sequence (P09923 whole entry, looked up): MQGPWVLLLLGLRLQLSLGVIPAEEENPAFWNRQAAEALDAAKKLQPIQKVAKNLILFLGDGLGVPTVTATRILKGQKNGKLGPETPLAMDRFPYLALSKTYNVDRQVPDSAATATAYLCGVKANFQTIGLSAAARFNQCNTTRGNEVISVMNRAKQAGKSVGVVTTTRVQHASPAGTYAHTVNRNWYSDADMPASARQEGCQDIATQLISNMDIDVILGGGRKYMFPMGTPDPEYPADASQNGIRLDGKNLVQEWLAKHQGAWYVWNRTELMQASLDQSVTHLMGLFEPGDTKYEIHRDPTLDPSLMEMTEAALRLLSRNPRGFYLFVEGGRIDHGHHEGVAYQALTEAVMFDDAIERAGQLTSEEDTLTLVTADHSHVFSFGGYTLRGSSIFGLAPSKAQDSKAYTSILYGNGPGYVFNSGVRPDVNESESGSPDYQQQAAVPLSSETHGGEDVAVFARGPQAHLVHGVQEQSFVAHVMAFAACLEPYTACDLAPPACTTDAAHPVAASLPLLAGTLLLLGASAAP
mIAP act = mouse IAP activation; 330,000 tested, 0.24% active; muIAP, CDP-Star luminescence, 30 min; stronger effect = higher value; 1 = vehicle-only enzyme signal, 0 = enzyme-free wells; activation factor at 10 µM;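 active means activation factor of at least 2 at 20 µM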
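Assay system: mouse IAP enzyme; Reagent: CDP-Star chemiluminescent phosphatase substrate; Compound: DMSO-dissolved test compounds; Incubation: 30 min, room temperature; Technique: luminescence from enzymatic CDP-Star hydrolysis; Controls: DMSO-only wells and no-enzyme negative control.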
hIAP act = increases human intestinal alkaline phosphatase activity | activation factor at 10 µM | 330,000 tested, 0.16% active | P09923 | purified human IAP, CDP-Star luminescence, 30 min; stronger effect = higher value; 1 = vehicle-only enzyme, 0 = enzyme-free background;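 active means activation factor of the enzyme at least 2-fold when tested at 20 µM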
bIAP inh = blocks bovine intestinal alkaline phosphatase activity; 190,000 tested, under 10 active; inhibition, % at 20 µM; purified bovine IAP, CDP-star luminescence, 30 min; AID 1019;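 active means over 50% inhibition of intestinal alkaline phosphatase at 20 µM in the single-dose screen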
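Assay system: bovine IAP enzyme; medium: DEA buffer 100 mM, pH 9.8, with MgCl2 1.0 mM, ZnCl2 0.02 mM; doses: 20 µM single dose; incubation: enzyme reaction for 30 min at room temperature; detection: CDP-star luminescence signal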
mIAP block = mouse IAP inhibition; purified mouse IAP, CDP-Star luminescence, 30 min; inhibition, % at 10 µM; AID 2806; 330,000 tested, 0.2% active;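 active means inhibition of at least 40% at 10 µM in the primary screen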
bIAP act = intestinal alkaline phosphatase (bovine) activation | purified bovine IAP, CDP-star luminescence, 30 min; stronger effect = higher value; fold of DMSO-control signal, blank-subtracted | activation factor at 20 µM | 200,000 tested, 0.17% active | AID 1016;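 active means activation factor of 2 or more at 20 µM, a signal rise over negative controls twice the positive control's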
mIAP inh confirm = mouse IAP inhibition confirmation; shares compounds with mIAP block; 11,000 tested, 4.7% active; inhibition, % at 10 µM; purified mouse IAP, CDP-Star luminescence, 30 min;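 active means inhibition of at least 40% at 10 µM in either of the two replicates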
Of the large screens only hits and unclear results are named; the others gave an inactive call (follow-up assays come after a bar, where shown).

O=C(CSc1ncn[nH]1)CSc1ncn[nH]1	mIAP block 46 | mIAP inh confirm 48
COC(=O)c1cc(OC)c(OC)cc1NC(=O)C(C)c1ccc([N+](=O)[O-])cc1 (configuration not stated)	none
O=C1CSC(=S)N1/N=C/c1ccc(Cl)c([N+](=O)[O-])c1	mIAP block 50 (no result: bIAP inh, bIAP act) | mIAP inh confirm 48
Nc1c(C(=O)N/N=C/c2cccnc2)oc2nc(-c3ccco3)cc(-c3ccco3)c12	mIAP block 49 (no result: bIAP inh, bIAP act) | mIAP inh confirm 41
Cc1ccccc1NC(=S)NCc1ccc2c(c1)cc(C)n2C	none
C=C1c2cccc(O)c2C(=O)C2C(=O)[C@]3(O)C(=O)C(C(N)=O)C(=O)[C@@H](N(C)C)[C@@H]3[C@@H](O)[C@H]12 (some centres not stated)	mIAP block 49 (no result: bIAP inh, bIAP act) | mIAP inh confirm 48
O=C(NN=C1CCCC1)c1sc2ccccc2c1Cl	none
N#CC(C#N)=C1C=C2C=C(N3CCCCC3)CCC2CC1 (configuration not stated)	none (no result: hIAP block, mIAP act, hIAP act, mIAP block)
N#CCC(=O)Nc1ccc(C(=O)NNC(=O)c2ccccc2-n2cccc2)cc1	none (no result: bIAP inh, bIAP act)
COc1ccc(C2=NOC(Cn3nc(-c4ccccc4)cc3C(=O)NCc3cccc(Br)c3)C2)cc1 (configuration not stated)	mIAP act 3.8 (no result: bIAP inh, bIAP act) | mIAP inh confirm inactive
CC(=O)Nc1cccc(-c2csc(N)n2)c1	none
COc1ccc(C2CC(c3ccccc3C(F)(F)F)=NN2c2ccc(S(N)(=O)=O)cc2)cc1 (configuration not stated)	mIAP act 2.2 (no result: hIAP block, hIAP act, bIAP inh, bIAP act) | mIAP inh confirm inactive
Cc1ccc(SCc2nc3ccccc3n2CC(=O)Nc2ccc(Cl)cc2)cc1	mIAP act 2.7 | mIAP inh confirm inactive
COc1ccc(OC)c(CN2CCC(CNC(=O)Nc3cccc(Cl)c3)CC2)c1	none
COc1ccc(S(=O)(=O)Nc2ccc(O)c(Sc3ncn[nH]3)c2)cc1	mIAP block 63 | mIAP inh confirm 72
Cc1nc(N)sc1-c1csc(Nc2cccc(C(=O)O)c2)n1	mIAP block 52 (no result: bIAP inh, bIAP act) | mIAP inh confirm 54
CCN(CC)S(=O)(=O)c1cccc(NC(=O)Nc2cccc(C(F)(F)F)c2)c1	mIAP act 7.4 | mIAP inh confirm inactive
Cc1ccccc1NC(=S)NC(NC(=O)c1ccccc1C)C(Cl)(Cl)Cl (configuration not stated)	mIAP act 2 | mIAP inh confirm inactive
O=C(N/N=C/c1ccc(O)c(O)c1)N/N=C/c1ccc(O)c(O)c1	mIAP block 49 (no result: bIAP inh, bIAP act) | mIAP inh confirm 72
O=C(OCCc1ccccc1)c1cc(O)c(O)c(O)c1	none (no result: bIAP inh, bIAP act)
Cn1c(O)c(C2=c3ccccc3=NC2=O)[nH]c1=S	none
CCC(C)/C(C)=N/NC(=O)CNS(=O)(=O)c1ccc([N+](=O)[O-])cc1 (configuration not stated)	none
N#CC1=C(N)C2=C(N3CCCCC3)CCCC2C1(C#N)C#N (configuration not stated)	none (no result: bIAP inh) | mIAP inh confirm 40
CCc1ccc(C(=O)NNC(=O)c2cccc(N3C(=O)CCC3=O)c2)cc1	none (no result: bIAP inh, bIAP act)
CCOC(=O)c1ccc(NC(=O)NCc2ccccc2)cc1	none
Cc1cccc(N2CSC3=C(C#N)C(c4ccc(C)o4)CC(=O)N3C2)c1 (configuration not stated)	mIAP block 58 | mIAP inh confirm 63
Cc1ccc2[nH]c(=O)c(C(c3nnnn3CC3CCCO3)N3CCc4ccccc4C3)cc2c1 (configuration not stated)	mIAP block 70.2 | mIAP inh confirm 74.2
Cn1cc(CCC(=O)NC2CC(C)(C)Cc3c2cnn3-c2ccc(F)cc2)cn1 (configuration not stated)	none (no result: bIAP inh, bIAP act)
Cc1c(Cl)cccc1NC(=S)NCCC(c1ccccc1)c1ccccc1	mIAP act 4.1 | mIAP inh confirm inactive
CC1(C)CCCC2=C1CC1C(=O)N(N)C(=O)C1C2 (configuration not stated)	none (no result: bIAP inh, bIAP act)
O=S(=O)(c1ccc(NC(=S)N/N=C/c2ccc(O)c(O)c2)cc1)N1CCOCC1	mIAP block 70.5 (no result: bIAP inh, bIAP act) | mIAP inh confirm 75.5
COc1ccc(CCNC(=O)CC(C)S(=O)(=O)c2ccc3c(c2)NC(=O)CO3)cc1OC (configuration not stated)	none (no result: bIAP inh, bIAP act)
COCC(C)n1c(SCC(=O)Nc2c(C)n(C)n(-c3ccccc3)c2=O)nc2ccccc2c1=O (configuration not stated)	none (no result: bIAP inh, bIAP act)
Cc1cc(Cl)ccc1NC(=S)NCCC(c1ccccc1)c1ccccc1	mIAP act 3.7 | mIAP inh confirm inactive
C#CCOCCOCCOCCNc1nc(N2CCN(C(=O)CCCCCCCCCCNC(=O)Cn3cc(C[C@@H](C)O)nn3)CC2)nc(N2CCN(C(=O)CCCCCCCCCCNC(=O)[C@H](CCCCN)n3cc(C[C@@H](C)CC)nn3)CC2)n1	mIAP act 2.73 (no result: bIAP inh, bIAP act) | mIAP inh confirm inactive
CCNC(=O)NC(=O)COC(=O)c1cccc(S(=O)(=O)N2CC3(C)CC2CC(C)(C)C3)c1 (configuration not stated)	none (no result: bIAP inh, bIAP act)
O=C(Nc1ncccn1)C1CCCCC1	none
O=S(=O)(c1ccc(F)cc1)N1CCN(C(=S)NCC2CCCO2)CC1 (configuration not stated)	none (no result: bIAP inh, bIAP act)
O=C(NCc1cccnc1)c1cc2ccccc2oc1=O	none
Cc1ccccc1NC(=O)CSc1nnc(-c2ccco2)c(-c2ccco2)n1	mIAP block 52 | mIAP inh confirm 51
COc1ccc(C2Nc3ccccc3C(=O)N2O)cc1OC (configuration not stated)	none
Cc1cc(C(=O)OC(C)C(=O)N2CCc3ccccc32)ccc1[N+](=O)[O-] (configuration not stated)	none (no result: bIAP inh, bIAP act)
CC(=O)c1sc(C(=O)O)c(-c2ccco2)c1-c1ccco1	mIAP block 54.9 (no result: bIAP inh, bIAP act) | mIAP inh confirm 63.6
Cc1cc(C(=O)Nc2c(C)nn(Cc3ccc(F)cc3)c2C)on1	none
Cn1cnnc1SCC(=O)Nc1ncc([N+](=O)[O-])s1	mIAP block 41 (no result: bIAP inh, bIAP act) | mIAP inh confirm 51
COc1ccc(C(=O)N2CCN(C(=O)CC(C)C)CC2)cc1OC	none
Cc1ccc2[nH]c(=O)c(C(c3nnnn3CC3CCCO3)N3CCCc4ccccc43)cc2c1 (configuration not stated)	mIAP block 49.7 | mIAP inh confirm 60.2
C#CCOCCOCCOCCNc1nc(N2CCN(C(=O)CCCCCCCCCCNC(=O)[C@H](CCC(=O)O)n3cc(CCCCCN)nn3)CC2)nc(N2CCN(C(=O)CCCCCCCCCCNC(=O)[C@@H]([C@H](C)O)n3cc(C)nn3)CC2)n1	none (no result: bIAP inh, bIAP act)
Cc1occc1C(=O)Nc1nnc(-c2cccs2)s1	none
CC(C)C1Nc2ccc(S(N)(=O)=O)cc2C2C=CCC21 (configuration not stated)	mIAP block 48.1 | mIAP inh confirm 44.9
CCCSC1=N/C(=C\C=C\c2ccco2)C(=O)S1	mIAP block 45 | mIAP inh confirm 61
COc1cc(/C=N/N2C(=O)CSC2=S)ccc1O	mIAP block 52 | mIAP inh confirm 65
CC(=O)NCc1ccc(-c2csc(N)n2)s1	mIAP block 72 | mIAP inh confirm 77
Cc1csc(NC(=O)CSc2sc3c(O)cc(=O)[nH]c3c2C#N)n1	mIAP block 47 (no result: bIAP inh, bIAP act) | mIAP inh confirm 68
O=C(Cn1c(CO)nc2ccccc21)Nc1ccccc1Cl	none
